Results published in ChEMBL document CHEMBL4020830, “Design, Synthesis, and Evaluation of a Novel Series of Indole Sulfonamide Peroxisome Proliferator Activated Receptor (PPAR) α/γ/δ Triple Activators: Discovery of Lanifibranor, a New Antifibrotic Clinical Candidate” (J Med Chem, 2018).

Experiments:
[1] = target: T1, Peroxisome proliferator-activated receptor gamma (Homo sapiens, UniProt P37231)
T1 sequence (P37231 whole entry): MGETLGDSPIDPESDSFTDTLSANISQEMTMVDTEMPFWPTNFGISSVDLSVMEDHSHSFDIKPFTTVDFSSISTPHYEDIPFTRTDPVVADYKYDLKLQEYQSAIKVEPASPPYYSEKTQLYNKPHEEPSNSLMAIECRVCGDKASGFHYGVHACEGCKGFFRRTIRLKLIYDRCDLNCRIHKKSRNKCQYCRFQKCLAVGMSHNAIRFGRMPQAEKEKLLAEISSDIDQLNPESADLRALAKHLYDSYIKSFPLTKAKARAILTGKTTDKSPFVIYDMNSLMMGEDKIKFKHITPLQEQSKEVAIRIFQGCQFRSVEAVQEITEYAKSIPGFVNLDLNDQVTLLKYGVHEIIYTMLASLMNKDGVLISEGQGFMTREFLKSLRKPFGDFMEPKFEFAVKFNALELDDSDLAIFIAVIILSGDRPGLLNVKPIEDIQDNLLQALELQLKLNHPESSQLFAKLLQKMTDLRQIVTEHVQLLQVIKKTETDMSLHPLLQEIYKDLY

[2] = target: T2, Peroxisome proliferator-activated receptor alpha (Mus musculus) (UniProt P23204); assay: Transactivation of mouse GAL4-fused PPARalpha LBD expressed in African green monkey COS7 cells co-expressing 5Gal4 pGL3 TK Luc after overnight incubation by luciferase reporter gene assay relative to fenofibric acid; assay type: cell-based
T2 sequence (whole entry): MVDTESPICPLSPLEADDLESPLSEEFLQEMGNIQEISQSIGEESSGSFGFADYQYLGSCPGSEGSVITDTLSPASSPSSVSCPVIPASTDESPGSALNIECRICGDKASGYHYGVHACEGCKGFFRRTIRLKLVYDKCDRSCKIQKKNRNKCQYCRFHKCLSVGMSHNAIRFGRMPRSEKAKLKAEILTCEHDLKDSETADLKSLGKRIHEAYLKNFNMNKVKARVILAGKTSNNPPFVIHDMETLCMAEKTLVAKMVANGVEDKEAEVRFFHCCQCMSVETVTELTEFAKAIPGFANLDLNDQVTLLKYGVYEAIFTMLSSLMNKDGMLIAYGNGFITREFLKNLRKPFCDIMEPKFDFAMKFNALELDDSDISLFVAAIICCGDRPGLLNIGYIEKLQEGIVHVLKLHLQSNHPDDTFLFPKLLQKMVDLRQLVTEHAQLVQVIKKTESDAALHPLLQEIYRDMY
In short: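 Cell-based Gal-4 transactivation assay in COS-7 cells transfected with PPARα, PPARδ or PPARγ ligand-binding domain. EC50 and Emax were derived, with Emax as maximum activation in percent of control. EC50s are means of at least two independent experiments performed in triplicate.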

[3] = target: T1, Peroxisome proliferator-activated receptor gamma; remark: listed apart in the source

O=C(O)CCCc1cc2cc(Cl)ccc2n1S(=O)(=O)c1ccc2ncsc2c1 [LANIFIBRANOR] showed an EC50 [1] of 1.48 µM, an Emax [2] of 72% and an EC50 [3] of 3.27 µM.
